Assay [1] concerns Mus musculus. The experiment in a line: Antitumor activity against ip implanted L1210 leukemia in mouse after ip administration of 30 mg/kg for 5 days expressed as increase in mean life span. In kind it is functional. The note with it: route intraperitoneal; for ILS at 30 mg/kg: Mus musculus, L1210, ip, 120 h; for ILS: 30 mg/kg. The method in brief:
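Drug was dissolved in 0.9% NaCl, diluted just before use and given ip once daily for 5 consecutive days, starting 24 h after transplant. ILS % = mean survival time of treated vs control mice, observed for 80 days.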

Assay [2] concerns Mus musculus. The experiment in a line: Number of survivors out of 6 ip implanted L1210 leukemia mouse, tested after 80 days at 30 mg/kg. The conditions noted are these: route intraperitoneal. In kind it is functional. The essentials:
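Female BDF1 mice implanted ip with ascitic fluid holding 10^5 L1210 cells. Saline-dissolved drug given ip daily on days 1-5, starting 24 h after implant. Six mice per dose group, followed 80 days. Survivors/total counted at day 80; ILS % from mean survival time vs controls.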

The term ILS denotes the gain in survival time of treated over control animals, in per cent. High values mean much gain in survival, low ones little gain in survival. `Br.CC(=O)[O-].Cc1c2cc[n+](C3O[C@H](C)[C@@H](O)[C@@H]3O)cc2c(C)c2c1[nH]c1ccc(O)cc12` (some centres not stated) came in with an ILS at 30 mg/kg with Mus musculus [1] of over 217%. The compound further gave a Cures in the assay on Mus musculus [2] of 1.
The corresponding values for `Cc1c2cc[n+](C3O[C@H](CO)[C@@H](O)[C@H]3O)cc2c(C)c2c1[nH]c1ccc(O)cc12.[Br-]` (some centres not stated) are over 387% and 2.
The corresponding values for `CC(=O)[O-].Cc1c2cc[n+]([C@@H]3O[C@H](CO)[C@@H](O)[C@@H]3O)cc2c(C)c2c1[nH]c1ccc(O)cc12` are over 262% and 1.
The compound `Cc1c2cc[n+]([C@@H]3O[C@@H](C)[C@H](O)[C@H]3O)cc2c(C)c2c1[nH]c1ccc(O)cc12.[Cl-]` showed a Cures with Mus musculus [2] of 1.
In the case of `CC(=O)[O-].Cc1c2cc[n+]([C@H]3O[C@@H](CO)[C@H](O)[C@H]3O)cc2c(C)c2c1[nH]c1ccc(O)cc12`, in the assay on Mus musculus [1], the ILS at 30 mg/kg was over 269%. In the assay with Mus musculus [2], this compound gave a Cures of 1.
Turning to `Cc1c2cc[n+]([C@@H]3O[C@H](C)[C@@H](O)[C@H]3O)cc2c(C)c2c1[nH]c1ccc(O)cc12.[Cl-]`, the ILS at 30 mg/kg in the assay on Mus musculus [1] is over 230%. The compound further yielded a Cures in the assay with Mus musculus [2] of 1.
The matching figures for `COc1ccc2[nH]c3c(C)c4cc[n+](C5O[C@@H](C)[C@H](O)[C@@H](O)[C@H]5O)cc4c(C)c3c2c1.[Br-]` (some centres not stated): 56% and 0.
As to `Cc1c2cc[n+]([C@@H]3O[C@H](C)[C@H](O)[C@H](O)[C@H]3O)cc2c(C)c2c1[nH]c1ccc(O)cc12.[Br-]`, the ILS at 30 mg/kg in the assay on Mus musculus [1] came out at 124%. Further, in the assay with Mus musculus [2], the Cures came to 0.
The matching figures for `COc1ccc2[nH]c3c(C)c4cc[n+]([C@@H]5O[C@H](C)[C@H](O)[C@H](O)[C@H]5O)cc4c(C)c3c2c1.[Br-]`: 20% and 0.
With `Cc1c2cc[n+]([C@@H]3O[C@H](C)[C@H](O)[C@H](O)[C@H]3O)cc2c(C)c2c1[nH]c1ccccc12.[Br-]`, the ILS at 30 mg/kg in the assay on Mus musculus [1] is 20%. For the same compound, the Cures with Mus musculus [2] is recorded as 0.
The matching figures for `CC(=O)N[C@@H]1[C@@H](O)[C@H](O)[C@@H](CO)O[C@H]1[n+]1ccc2c(C)c3[nH]c4ccc(O)cc4c3c(C)c2c1.[Cl-]`: 39% and 0.
In the assay on Mus musculus [1], `CC(=O)N[C@@H]1[C@@H](O)[C@@H](O)[C@@H](CO)O[C@H]1[n+]1ccc2c(C)c3[nH]c4ccc(O)cc4c3c(C)c2c1.[Cl-]` gave an ILS at 30 mg/kg of 8%. This compound also showed a Cures in the assay on Mus musculus [2] of 0.
The matching figures for `COc1ccc2[nH]c3c(C)c4cc[n+](C5OCC(O)C(O)C5O)cc4c(C)c3c2c1.[Br-]` (configuration not stated): 56% and 0.
Compound `CC(=O)[O-].Cc1c2cc[n+](C3OC(C)C(O)C(O)C3O)cc2c(C)c2c1[nH]c1ccc(O)cc12` (configuration not stated) returned an ILS at 30 mg/kg in the assay with Mus musculus [1] of over 615%. Moreover, the Cures in the assay with Mus musculus [2] is 3.
The corresponding values for `COc1ccc2[nH]c3c(C)c4cc[n+](C5O[C@@H](CO)[C@H](O)[C@@H]5O)cc4c(C)c3c2c1.[Br-]` (some centres not stated) are 76% and 0.
In turn, `Cc1c2cc[n+]([C@@H]3OC[C@@H](O)[C@@H](O)[C@H]3O)cc2c(C)c2c1[nH]c1ccc(O)cc12.[Br-]` (stereo in doubt; 48a) registered an ILS in the assay on Mus musculus [1] of 112%. In the assay with Mus musculus [2] (30 mg/kg), this compound returned a Cures of 0.
As to `Cc1c2cc[n+]([C@@H]3OC[C@@H](O)[C@@H](O)[C@H]3O)cc2c(C)c2c1[nH]c1ccc(O)cc12.[Br-]` (stereo in doubt; 48b), the ILS in the assay on Mus musculus [1] is over 944%. The same compound returned a Cures in the assay with Mus musculus [2] (30 mg/kg) of 6.
The compound `Cc1c2cc[n+]([C@@H]3OC[C@@H](O)[C@@H](O)[C@H]3O)cc2c(C)c2c1[nH]c1ccc(O)cc12.[Br-]` (stereo in doubt; 50a) registered an ILS in the assay with Mus musculus [1] of over 857%. Moreover, the Cures with Mus musculus [2] (30 mg/kg) was found to be 5.
On to `Cc1c2cc[n+]([C@H]3O[C@@H](C)[C@@H](O)[C@@H](O)[C@@H]3O)cc2c(C)c2c1[nH]c1ccc(O)cc12.[Br-]` (stereo in doubt; 53b), for which the ILS with Mus musculus [1] was over 583%. The Cures in the assay on Mus musculus [2] (30 mg/kg) came to 3.

For the origin of these results see ChEMBL document CHEMBL1124260, “Synthesis and antitumor activity of quaternary ellipticine glycosides, a series of novel and highly active antitumor agents” (1988).
